Tested on: MS2 coat protein
Test: apparent Kd, MS2 coat protein; higher = weaker binding; RNA-MaP array; FMN 200 µM where present
Procedure, shortened: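 Designs were transcribed by stalled E. coli RNA polymerase on Illumina sequencing-chip clusters. They were titrated with SNAP-549-labelled MS2 coat protein from 0.7 or 1.5 nM, doubling to 3 µM, in 100 mM Tris-HCl pH 7.5, 80 mM KCl, 4 mM MgCl2, BSA, DTT, yeast tRNA and Tween-20, without and then with constant ligand. The apparent Kd is the median of filtered per-cluster fits after normalisation of green signal to red-channel RNA signal and control-cluster median Fmax.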

[1] = designed as: OFF switch for flavin mononucleotide, no ligand
[2] = ligand present: flavin mononucleotide, designed as: OFF switch for flavin mononucleotide
[3] = designed as: ON switch for flavin mononucleotide, no ligand
[4] = ligand present: flavin mononucleotide, designed as: ON switch for flavin mononucleotide

Sequence | apparent Kd [1] [nM] | apparent Kd [2] [nM] | apparent Kd [3] [nM] | apparent Kd [4] [nM]
ACCAAUGCAGGAUAUACAUGAGGAUCACCCAUGUAUAACCUACAUAGAUGAUCAUCAUGUAGAAGGGCAUUGGA | 12.5 | 10.1 |  | 
UUGGACGUCGUAGGAUAUGUAGGAUAUUCCUACAUGAGGAUCACCCAUGUUGACAUGGACGAAGGACAGAAGGACGAUGUCCAU |  |  | 479 | 134
GGGCCCGGAGGAUAUACAUGAGGAUCACCCAUGUAUGUGUGUGUUAUUGCGCGCGCGUGUAGAAGGCCGGGCCC | 19.9 | 80.2 |  | 
AUAAUUUUAUAUAUCUAUUUAAUCAGAAGGCAUAACAUGAGGAUCACCCAUGUAAAUUAAUGUUAUGAGGAUAUGAUAUGGUUA | 11.3 | 78 |  | 
UGGUACUAGGGAGGAUAUGGGAAGAUACAUGAGGAUCACCCAUGUUUAAGAAUGCCGAGAGGCAACUAGAAGGCCCUAGUACCU |  |  | 1050 | 45.3
AGCUGUGGCCGAGGAUAUCUAAUAACUCAAACCGAAAUAUAAUCGGACAUGAGGAUCACCCAUGUAGAGAAGGCGGUCUCAGCA | 84.6 | 154 |  | 
CUCGGACAUGAGGAUCACCCAUGUGAGGAUAUGGUGCUAUCGUCAUUAGACGAUUGCGUUAGAAGGCACAAAUG | 41.5 | 54.6 |  | 
GUCGCUAGAGGAUAUACAAUGGUAUAUGAUCCUAGUGACAUACAUGAGGAUCACCCAUGUAGAAGGCUAGUAUU | 23.5 | 19 |  | 
UGUACUAUAAGGUUAAUUGUAUAUUGAGAAGGCAUACACAUGAGGAUCACCCAUGUAACAUGGAAUGAGGAUAUCAUUAUGUAC |  |  | 17.3 | 14.4
CCGGAAAUGAAGGAUAUAGGAGUCGAUAGACACCUAGAAGGUCAUACAUGAGGAUCACCCAUGUGUCCUACCGG | 15.2 | 31 |  | 
ACGACGAAAGUCGAACGAUGAUCGAGAAGGACAUGAGGAUCACCCAUGUCCGCUGUAACAGCCAUGUAGGAUAUCGAUCAUCGA | 3.59 | 3.83 |  | 
UGAUAGGACAGAGGAUAUACAGAUAGGAUCUACUAUCAAACAGUCCUUACAUGAGGAUCACCCAUGUAGAAGGCUGUCCUAUCU | 19.8 | 85.8 |  | 
GUGUAGUUAGGAUAUGCUGGAAUCUAGCGAAGCUAGGUUCCACAUGAGGAUCACCCAUGUAGAAGGGACUACAC |  | 73 |  | 
AAUGCCGUAGGAUAUAUAUGGCAGAUCGCACGUCCUGAAAGACAUGAGGAUCACCCAUGUAGAAGGGCGGAAAC | 14.7 | 17 |  | 
UGAUAGGACAGAGGAUAUACCGAUAGGAUCUACUAUCGAAGAAUCCUCACAUGAGGAUCACCCAUGUAGAAGGCUGUCCUAUCU | 41.6 | 678 |  | 
AACAUGUCAGGAUAUGCAAAAGGAGACUGACACGCGAGUGAGCAGAAGGGACAUGAGGAUCACCCAUGUUCAAA | 18.3 | 16 |  | 
AUAUAACAUGAGGAUCACCCAUGUCACUAAAGUCGAGGAUAUGGGCAGGUUAUAUCCGAACCAGAAGGCGAAUUAU |  |  | 220 | 29.2
GGGCCCGGAGGAUAUACAUGAGGAUCACCCAUGUAUCUGGGUCUUAUUGGGCUCGGGUGUAGAAGGCCGGGCCC | 11.8 | 13.8 |  | 
GUGACGAAUGUAGGAUAUGCUGAGGAUAACUCAGCAGAAGGACAUGAGGAUCACCCAUGUCAUCCUAAUAAUAAAUAACGUCAC | 14.8 | 18.8 |  | 
ACCAAUGGAGGAUAUACAUGAGGAUCACCCAUGUUUAUCCUACAUAGGUGAAAAACAUGUAGAAGGCCAUUGGA | 14.8 | 13.2 |  | 
GUGGCUAGUGCAGGAUAUCGGCGCGUGUAGUGCCGAGAAGGGCACAUGAGGAUCACCCAUGUGAUCAAUCACUGCUAAGGCCGC | 5.19 | 5.37 |  | 
AAAUAAAUCACAGGAUAUCUAGGGAUACAUGAGGAUCACCCAUGUUUGCAAAGAGAAGGGUGACAGUAUUAUCAGAUCAACAAU |  |  | 210 | 38.1
CCGCUAAAUGGAGGAUAUGGAGCCUUAUUGGCUCCAGAAGGUCAAAACAUGAGGAUCACCCAUGUGCGGCGGUCUAAUGACCGA |  |  | 186 | 50.2
UCUGGUCGAGGAUAUACAUGAGGAUCACCCAUGUUGAUCAAGCGACUUCGGUCGCAAUGUAGAAGGCGACCAGA | 627 | 182 |  | 

Sequence | apparent Kd [1] [nM] | apparent Kd [2] [nM] | apparent Kd [3] [nM] | apparent Kd [4] [nM]
GUGUACAGAGGAUAUACAUGGGCAUGGAAACAUGCAUCUUCACAUGAGGAUCACCCAUGUAGAAGGCUGUACAC | 34.7 | 21.3 |  | 
AGCAUGUUAGGAUAUGCGAAGUCAGGACACACACUGACGAAGCAGAAGGAACAUGAGGAUCACCCAUGUAAGCA | 71.8 | 45.7 |  | 
UCGCGGGUGCAGAAGGGAUAGGCCUAUUGUCGUGGUGUCUAAACUUAACAUGAGGAUCACCCAUGUCAGGAUAUGCCCACGCGA | 11.6 | 13.5 |  | 
GACCGAUAGUCAGGAUAUGCAUGGUUAGUUGAUUACAUGAGGAUCACCCAUGUAGAAGGGACUUUGGCUAAAUCCGUGAUGCGU | 22.3 | 51.7 |  | 
CUUUCGUGAGGAUAUGUGGCUUCGAUCGUGAGAUCGAGAAAACAGAAGGCACAUGAGGAUCACCCAUGUUCCUC | 41 | 515 |  | 
UCUUUAUUUGUGAGGAUAUCGAUAAAAUGGAUUGUCGAGAAGGCACAUGAGGAUCACCCAUGUAUUGAACAGCA | 59.2 | 212 |  | 
AGCUGGUGACAGCAAGAAGUUUAACAUGAGGAUCACCCAUGUAGAAGGCUGUACGGUUACCGUACAGAGGAUAUACAUAGAAAG | 43.7 | 57.5 |  | 
GCUAGUAUUGCAGGAUAUUGUAAUUUAUUAUUUCAAGAAGGGCAUUACAUGAGGAUCACCCAUGUCAUCCUAUGGUAUACUAGC | 10.6 | 22.8 |  | 
GCUGUGGCAUGAGGAUAUGCUCAGCUUUGCUGAGCAGAAGGCAUGUCAAUAGACAUGAGGAUCACCCAUGUAGUUAACACAGCA |  |  | 462 | 32.9
CUCGAGUGAGGAUAUAUACUUCCAUCAUUUGAGAGAGAAGUAUAGAAGGCACAUGAGGAUCACCCAUGUAUAAA | 47.5 | 69.7 |  | 
AUAGCAACAUGAGGAUCACCCAUGUAGGAUAUCGCUAUUGUAAUCAUGAAACAUGAUUACAAUAGCGAGAAGGACAUAUGCUAA | 7.84 | 10.2 |  | 
GUCUCGAUGUAAGGAUAUGCAGUGGAUAACACUGCAGAAGGUACAUGAGGAUCACCCAUGUAUAUGAAAGAUAAUAAACGAGAC | 14.4 | 19.8 |  | 
UCACCUGCCGAGGAUAUGAACGUAUUGAAUUGAUUAGAAGGCGGCACAUGAGGAUCACCCAUGUCACUGCACGC | 11.7 | 11.5 |  | 
UGGUCAUGAUCAGGAUAUUAACAUGGGCUACAUUAAGAAGGGAUAGUGAGAUGCGAACGGAACGACAUGAGGAUCACCCAUGUA |  |  | 44.6 | 35
UUACUACAUGUAGGAUAUGCGUGGCGAAGCUAUGCAGAAGGACAUGAGGAUCACCCAUGUUUUAGCGUCUGCGUACAGAUGCGU | 19 | 28.4 |  | 
AUUAUGUUAGGAUAUGCUUAUGGUGGAUAGUCCAAUAUGGUGCAGAAGGGACAUGAGGAUCACCCAUGUACUGA | 83.2 | 90.3 |  | 
AAUAACAGAGGAUAUACUGUUUUAUGUGUUUGUUGUUUUGAACAUGAGGAUCACCCAUGUAGAAGGCUGAGUAA | 29.1 | 25.9 |  | 
GCGUCAGAAUUAAUUGUGACAUACAGAAGGCAAAAGUAAGGAUAAGACAUGAGGAUCACCCAUGUUGAGGAUAUGUAGAGAAUC | 10.7 | 8.64 |  | 
AGAACUGAUAGAGGAUAUGUUUUACAUGAGGAUCACCCAUGUGUACAAGGAUCAAUAUAUUUGUUACAGAAGGCUAUUAGUGAG | 11.8 | 18.7 |  | 
GACUGCCGAGGAUAUACAUGAGGAUCACCCAUGUGCUUCAGCAUUUUUUGAUGCAUGGGUAGAAGGCGGUAGUU | 453 | 326 |  | 
AUCGACAGUGUCAGGAUAUCUCACCCGAGUGGGCGAGAGAAGGGACAUGAGGAUCACCCAUGUGCGUUCUCUAA | 27.5 | 174 |  | 
CGUGUAAACUCAGGAUAUCCUGCGAGCAACGGGUAUUGAGUCUUCACAUGAGGAUCACCCAUGUAGGAGAAGGGAGGUACAAAA | 72.6 | 187 |  | 
GGUGUGUUAGGAUAUCGCGGCGGCGGCGUUUGUUGUUGUUGUGAGAAGGAACAUGAGGAUCACCCAUGUGCGCC | 27.3 | 75.5 |  | 
AGCUAGUACCGAGGAUAUACAUACAUGAGGAUCACCCAUGUAUACAUGAAUAAAUGAGACUACAUGUAGAAGGCGGUACUAGCA |  |  | 71.1 | 20
